Assay results from ChEMBL document CHEMBL1126176, “Synthetic modification of a novel microbial ionophore: exploration of anticoccidial structure-activity relationships” (J Med Chem, 1992).

Assays:
Gallus gallus [1] = organism: Gallus gallus; assay: In vitro concentration of compound to inhibit growth of Eimeria tenella by 50% […]; type: functional, organism-based
Method in brief: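 E. tenella grown in vitro with drug. Growth is compared with nonmedicated controls. The value is the drug concentration (ppm) that inhibits growth by 50%.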

Gallus gallus [2] = organism: Gallus gallus; assay: Minimum concentration of the compound(ppm) in feed which provides control of Eimeria tenella lesions equivalent to noninfected, nonmedicated birds; type: functional
Method in brief: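 Drug is given continuously in feed to E. tenella-infected birds from 1 day before infection. Birds are killed 6 days after infection and lesions are scored. The value is the lowest feed level (ppm) giving lesion control equal to noninfected, nonmedicated birds.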

CO[C@@H]1[C@@H](O[C@H]2CC[C@H](OC)[C@@H](C)O2)[C@H](C)[C@@](O)(C(C)C(=O)[O-])O[C@H]1[C@H](C)[C@H]1O[C@@]2(CC[C@@](C)([C@H]3CC[C@@](C)([C@@H]4O[C@@H]([C@H]5O[C@](C)(O)[C@H](C)C[C@@H]5C)C[C@@H]4O[C@H]4CC[C@H](OC)[C@@H](C)O4)O3)O2)C[C@H](O)[C@H]1C.[Na+] (stereo partly drawn)
IC50 (Gallus gallus [1]): 0.03 p.p.m.
MEC (Gallus gallus [2]): 7.5 p.p.m.

CO[C@@H]1[C@@H](O[C@H]2CC[C@H](OC)[C@@H](C)O2)[C@H](C)[C@](CC(=O)[O-])(OC)O[C@H]1[C@H](C)[C@H]1O[C@@]2(CC[C@@](C)([C@H]3CC[C@@](C)([C@@H]4O[C@@H]([C@H]5O[C@](C)(O)[C@H](C)C[C@@H]5C)C[C@@H]4O[C@H]4CC[C@H](OC)[C@@H](C)O4)O3)O2)C[C@H](O)[C@H]1C.[Na+]
MEC (Gallus gallus [2]): 120 p.p.m.

CO[C@@H]1[C@@H](O[C@H]2CC[C@H](OC)[C@@H](C)O2)[C@H](C)[C@@](O)(CC(=O)[O-])O[C@H]1[C@H](C)[C@H]1O[C@@]2(CC[C@@](C)([C@H]3CC[C@@](C)([C@@H]4O[C@@H]([C@H]5O[C@](C)(OC)[C@H](C)C[C@@H]5C)C[C@@H]4O[C@H]4CC[C@H](OC)[C@@H](C)O4)O3)O2)C[C@H](O)[C@H]1C.[Na+]
IC50 (Gallus gallus [1]): 0.02 p.p.m.
MEC (Gallus gallus [2]): 50 p.p.m.

CO[C@@H]1[C@@H](O[C@H]2CC[C@H](OC)[C@@H](C)O2)[C@H](C)[C@@](O)(CC(=O)[O-])O[C@H]1[C@H](C)[C@H]1O[C@@]2(CC[C@@](C)([C@H]3CC[C@@](C)([C@@H]4O[C@@H]([C@@H](O)[C@@H](C)C[C@@H](C)C(C)(C)O)C[C@@H]4O[C@H]4CC[C@H](OC)[C@@H](C)O4)O3)O2)C[C@H](O)[C@H]1C.[Na+]
IC50 (Gallus gallus [1]): 0.03 p.p.m.
MEC (Gallus gallus [2]): >120 p.p.m.

C=CCC(C(=O)[O-])[C@@]1(O)O[C@@H]([C@H](C)[C@H]2O[C@@]3(CC[C@@](C)([C@H]4CC[C@@](C)([C@@H]5O[C@@H]([C@H]6O[C@](C)(O)[C@H](C)C[C@@H]6C)C[C@@H]5O[C@H]5CC[C@H](OC)[C@@H](C)O5)O4)O3)C[C@H](O)[C@H]2C)[C@H](OC)[C@@H](O[C@H]2CC[C@H](OC)[C@@H](C)O2)[C@@H]1C.[Na+] (stereo partly drawn)
IC50 (Gallus gallus [1]): 0.01 p.p.m.
MEC (Gallus gallus [2]): 60 p.p.m.

CCC(C(=O)[O-])[C@@]1(O)O[C@@H]([C@H](C)[C@H]2O[C@@]3(CC[C@@](C)([C@H]4CC[C@@](C)([C@@H]5O[C@@H]([C@H]6O[C@](C)(O)[C@H](C)C[C@@H]6C)C[C@@H]5O[C@H]5CC[C@H](OC)[C@@H](C)O5)O4)O3)C[C@H](O)[C@H]2C)[C@H](OC)[C@@H](O[C@H]2CC[C@H](OC)[C@@H](C)O2)[C@@H]1C.[Na+] (stereo partly drawn)
MEC (Gallus gallus [2]): 30 p.p.m.

CCCC(C(=O)[O-])[C@@]1(O)O[C@@H]([C@H](C)[C@H]2O[C@@]3(CC[C@@](C)([C@H]4CC[C@@](C)([C@@H]5O[C@@H]([C@H]6O[C@](C)(O)[C@H](C)C[C@@H]6C)C[C@@H]5O[C@H]5CC[C@H](OC)[C@@H](C)O5)O4)O3)C[C@H](O)[C@H]2C)[C@H](OC)[C@@H](O[C@H]2CC[C@H](OC)[C@@H](C)O2)[C@@H]1C.[Na+] (stereo partly drawn)
IC50 (Gallus gallus [1]): 0.01 p.p.m.
MEC (Gallus gallus [2]): 60 p.p.m.

CO[C@@H]1[C@@H](O[C@H]2CC[C@H](OC)[C@@H](C)O2)[C@H](C)[C@@](O)(CC(=O)[O-])O[C@H]1[C@H](C)[C@H]1O[C@@]2(CC[C@@](C)([C@H]3CC[C@@](C)([C@@H]4O[C@@H]([C@@H](O)[C@@H](C)C[C@@H](C)[C@@H](C)O)C[C@@H]4O[C@H]4CC[C@H](OC)[C@@H](C)O4)O3)O2)C[C@H](O)[C@H]1C.[Na+]
IC50 (Gallus gallus [1]): 0.05 p.p.m.
MEC (Gallus gallus [2]): 80 p.p.m.

CO[C@@H]1[C@@H](O)[C@H](C)[C@@](O)(CC(=O)[O-])O[C@H]1[C@H](C)[C@H]1O[C@@]2(CC[C@@](C)([C@H]3CC[C@@](C)([C@@H]4O[C@@H]([C@H]5O[C@](C)(O)[C@H](C)C[C@@H]5C)C[C@@H]4O)O3)O2)C[C@H](O)[C@H]1C.[Na+]
IC50 (Gallus gallus [1]): > 1 p.p.m.
MEC (Gallus gallus [2]): >50 p.p.m.

C#CCC(C(=O)[O-])[C@@]1(O)O[C@@H]([C@H](C)[C@H]2O[C@@]3(CC[C@@](C)([C@H]4CC[C@@](C)([C@@H]5O[C@@H]([C@H]6O[C@](C)(O)[C@H](C)C[C@@H]6C)C[C@@H]5O[C@H]5CC[C@H](OC)[C@@H](C)O5)O4)O3)C[C@H](O)[C@H]2C)[C@H](OC)[C@@H](O[C@H]2CC[C@H](OC)[C@@H](C)O2)[C@@H]1C.[Na+] (stereo in doubt; 2e)
MEC (Gallus gallus [2]): >60 p.p.m.

C#CCC(C(=O)[O-])[C@@]1(O)O[C@@H]([C@H](C)[C@H]2O[C@@]3(CC[C@@](C)([C@H]4CC[C@@](C)([C@@H]5O[C@@H]([C@H]6O[C@](C)(O)[C@H](C)C[C@@H]6C)C[C@@H]5O[C@H]5CC[C@H](OC)[C@@H](C)O5)O4)O3)C[C@H](O)[C@H]2C)[C@H](OC)[C@@H](O[C@H]2CC[C@H](OC)[C@@H](C)O2)[C@@H]1C.[Na+] (stereo in doubt; 2f)
IC50 (Gallus gallus [1]): 0.01 p.p.m.
MEC (Gallus gallus [2]): 60 p.p.m.

CO[C@@H]1[C@@H](O[C@H]2CC[C@H](OC)[C@@H](C)O2)[C@H](C)[C@@](O)(CC(=O)[O-])O[C@H]1[C@H](C)[C@H]1O[C@@]2(CC[C@@](C)([C@H]3CC[C@@](C)([C@@H]4O[C@@H]([C@H]5O[C@](C)(O)[C@H](C)C[C@@H]5C)C[C@@H]4O[C@H]4CC[C@H](OC)[C@@H](C)O4)O3)O2)C[C@H](O)[C@H]1C.[Na+] [IONOPHORE]
IC50 (Gallus gallus [1]): 0.03 p.p.m.
MEC (Gallus gallus [2]): 15 p.p.m.

CO[C@@H]1[C@@H](O)[C@H](C)[C@@](O)(CC(=O)[O-])O[C@H]1[C@H](C)[C@H]1O[C@@]2(CC[C@@](C)([C@H]3CC[C@@](C)([C@@H]4O[C@@H]([C@H]5O[C@](C)(O)[C@H](C)C[C@@H]5C)C[C@@H]4O[C@H]4CC[C@H](OC)[C@@H](C)O4)O3)O2)C[C@H](O)[C@H]1C.[Na+] [SEMDURAMICIN SODIUM]
IC50 (Gallus gallus [1]): 0.03 p.p.m.
MEC (Gallus gallus [2]): 25 p.p.m.
